In brackets after ≈: the same amount, converted by molar mass.
Experiments:
[1] = Stability in human plasma at 37 °C; format: in vitro ADME
[2] = Enantiomeric ratio during incubation with human plasma; format: in vitro ADME; details: Chiral Cel OD-H
Summary of the method: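 Test compound (100 mM acetonitrile stock) added to human plasma, which was diluted with distilled water and pre-warmed 5 min, then incubated at 37 °C. At t1/4 and t1/2, portions were quenched with acetonitrile and run on HPLC with a Chiral Cel OD-H column; LC/MS also used. Ratio taken from each enantiomer's peak integration.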

Stability in PBS buffer = format: physicochemical; details: pH 7.4
Summary of the method: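 Test compound (10 mM acetonitrile stock, diluted 1:10) incubated in PBS pH 7.4 at 37 °C. Aliquots were taken at various times and injected directly onto HPLC with UV detection; run twice per compound. t1/2 = ln(2)/b, where b is the slope of ln(remaining parent fraction) versus time (one-phase decay).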

[3] = system: Streptococcus pneumoniae strain TIGR4; experiment: Minimal inhibitory concentration; format: cell-based
[4] = system: bioactivity of mevalonate; details: 200 μM concentration; cited from earlier work
[5] = system: HaCaT human keratinocytes; experiment: General cytotoxicity by lactate dehydrogenase; format: cell-based; details: concentrations up to 1.6 mM, 24 h
[6] = system: Staphylococcus aureus (TCH1516); experiment: MIC against additional organisms; format: cell-based
[7] = system: Streptococcus agalactiae (GBS COH1); experiment: MIC against additional organisms; format: cell-based
[8] = system: vancomycin resistant Enterococcus (VRE); experiment: MIC against additional organisms; format: cell-based
E. coli K12 = experiment: MIC against additional organisms; format: cell-based
[9] = system: Streptococcus pyogenes (GAS 5448); experiment: MIC against additional organisms; format: cell-based
RAW murine macrophages = experiment: General cytotoxicity by lactate dehydrogenase; format: cell-based; details: concentrations up to 1.6 mM, 24 h
[10] = Stability of prospective decomposition intermediates of 23 in PBS buffer; format: physicochemical
[11] = Stability of ester promoiety in deuterated PBS buffer; format: physicochemical
Summary of the method: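 Deuterated PBS pH 7.4 in D2O (NaCl 137 mM, KCl 2.7 mM, Na2HPO4 10.1 mM, KH2PO4 1.8 mM). Test compound (1.0 mg, 4 μmol) dissolved in 800 μL of this buffer in an NMR tube and held at 37 °C. 1H NMR taken at 30 min, 1 h, 4 h, 24 h and 48 h. Decomposition judged from the integration ratio of impurity to parent signals.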

human MK = details: at concentrations that effectively inhibit the S. pneumoniae system; cited from earlier work
[12] = t1/2 (min) of carbonate analogues in human plasma, footnote a: hydrolysis occurred only at carbonate promoieties
[13] = Streptococcus pneumoniae, TIGR4, 24 h
[14] = t1/2 (min) of benzyl amide and ester analogues in human plasma, footnote a: hydrolysis occurred only at the acetyl promoiety

CC1(CC(=O)OCc2ccccc2)CCOC(=O)O1 (stereo not shown) [compound 4, Benzyl 2-(4-methyl-2-oxo-1,3-dioxan-4-yl)acetate]
half-life at 4 mM [1, 12]: 0.0667 h
integration ratio of each enantiomer ([2]; at 2 min): 35/65
integration ratio of each enantiomer ([2]; at 4 min): 41/59
half-life (Stability in PBS buffer): > 48 h

O=C(CC1(CF)CCOC(=O)O1)OCc1ccccc1 (stereo not shown) [compound 16, Benzyl 2-(4-(fluoromethyl)-2-oxo-1,3-dioxan-4-yl)acetate]
antibacterial activity against S. pneumoniae (in words) ([3]; S. pneumoniae, THB medium): generally inactive
MIC [3, 13]: > 1600 µM
half-life (Stability in PBS buffer): 25 h

6-fluoromevalonate
block of the related bioactivity of mevalonate [4]: completely blocks

CC1(CC(=O)NCc2ccc(F)cc2)CCOC(=O)O1 (stereo not shown) [10c, N-(4-Fluorobenzyl)-2-(4-methyl-2-oxo-1,3-dioxan-4-yl)acetamide]
half-life at 4 mM [1, 12]: 0.133 h

CC(O)(CCO)CC(=O)NCc1c(F)c(F)c(F)c(F)c1F (stereo not shown) [compound 34, 3,5-Dihydroxy-3-methyl-N-((perfluorophenyl)methyl)pentanamide]
half-life ([1]; half-life in human plasma): > 2 h

O=C1CC(O)(C(F)(F)F)CCO1 (stereo not shown) [compound 26, 4-Hydroxy-4-(trifluoromethyl)tetrahydro-2H-pyran-2-one]
MIC ([3]; Streptococcus pneumoniae, TIGR4): 800 µM (≈ 147 µg/mL)
MIC [3, 13]: 800 µM (≈ 147 µg/mL)
general cytotoxicity (LDH release vs media alone) [5]: No evidence of general cytotoxicity
MIC ([6]; Staphylococcus aureus): > 1600 µM
MIC ([7]; Streptococcus agalactiae): 800 µM (≈ 147 µg/mL)
MIC ([8]; Enterococcus, VRE): > 1600 µM
MIC (E. coli K12; Escherichia coli, K12): > 1600 µM
MIC ([9]; Streptococcus pyogenes): 200 µM (≈ 36.8 µg/mL)
general cytotoxicity (LDH release vs media alone) (RAW murine macrophages): No evidence of general cytotoxicity
half-life [10]: ~1 min

CC(=O)OCCC(C)(O)CC(=O)NCc1c(F)c(F)c(F)c(F)c1F (stereo not shown) [compound 35, 3-Hydroxy-3-methyl-5-oxo-5-(((perfluorophenyl)methyl)amino)pentyl acetate]
half-life at 4 mM [1, 14]: 0.333 to 0.5 h

CC(=O)OCCC(O)(CF)CC(=O)NCc1ccccc1 (stereo not shown) [38a, 5-(Benzylamino)-3-(fluoromethyl)-3-hydroxy-5-oxopentyl acetate]
MIC [3, 13]: > 1600 µM
half-life at 4 mM [1, 14]: 0.333 to 0.5 h

CCOC(=O)CC(O)(CF)CCOC(C)=O (stereo not shown) [38c, Ethyl 5-acetoxy-3-(fluoromethyl)-3-hydroxypentanoate]
MIC [3, 13]: > 1600 µM
decomposition after 48 h ([11]; deuterated PBS buffer pH 7.4, 37 °C, 48 h, 1H NMR integration ratio): less than 5%
half-life ([11]; deuterated PBS buffer, pH 7.4): > 48 h

O=C(CC1(CF)CCOC(=O)O1)OCc1ccc(F)cc1 (stereo not shown) [18a, 4-Fluorobenzyl 2-(4-(fluoromethyl)-2-oxo-1,3-dioxan-4-yl)acetate]
antibacterial activity against S. pneumoniae (in words) ([3]; S. pneumoniae, THB medium): generally inactive
MIC [3, 13]: > 1600 µM
half-life (Stability in PBS buffer): 26 h

C[C@@](O)(CCOP(=O)(O)OP(=O)(O)O)CC(=O)O [DPM, 5-diphosphomevalonate]
inhibition of human MK (human MK): not inhibited

O=C(CC1(C(F)(F)F)CCOC(=O)O1)OCc1ccccc1 (stereo not shown) [compound 23, Benzyl 2-(2-oxo-4-(trifluoromethyl)-1,3-dioxan-4-yl)acetate]
half-life (Stability in PBS buffer): 5 h

O=C(CC1(C(F)(F)F)CCOC(c2ccccc2)O1)NCc1ccccc1 (stereo not shown) [32b, N-Benzyl-2-(2-phenyl-4-(trifluoromethyl)-1,3-dioxan-4-yl)acetamide]
antibacterial activity against S. pneumoniae (in words) ([3]; S. pneumoniae, THB medium): lack activity
MIC [3, 13]: > 1600 µM

CC1(CC(=O)Oc2ccccc2)CCOC(=O)O1 (stereo not shown) [9a, Phenyl 2-(4-methyl-2-oxo-1,3-dioxan-4-yl)acetate]
half-life at 4 mM [1, 12]: < 0.05 h

CC1(CC(=O)NCc2ccccc2)CCOC(=O)O1 (stereo not shown) [10b, N-Benzyl-2-(4-methyl-2-oxo-1,3-dioxan-4-yl)acetamide]
half-life at 4 mM [1, 12]: 0.133 h
integration ratio of each enantiomer ([2]; at 4 min): 48/52
integration ratio of each enantiomer ([2]; at 8 min): 46/54

O=C1CC(O)(CF)CCO1 (stereo not shown) [compound 28, 6-fluoromevalolactone]
potency relative to 6,6,6-trifluoromevalolactone (26) ([3]; S. pneumoniae MIC ratio): 4 fold
MIC ([3]; S. pneumoniae, THB media): 200 µM (≈ 29.6 µg/mL)
MIC ([3]; S. pneumoniae, THB medium, 24 h, 37 °C, lowest drug concentration that reduced growth by 80% or more): 200 µM (≈ 29.6 µg/mL)
MIC ([6]; Staphylococcus aureus (TCH1516)): > 1600 µM
MIC ([7]; Streptococcus agalactiae (GBS COH1)): > 1600 µM
MIC ([8]; vancomycin resistant Enterococcus (VRE)): > 1600 µM
MIC (E. coli K12; E. coli K12): > 1600 µM
MIC ([9]; Streptococcus pyogenes (GAS 5448)): > 1600 µM

O=C(CC1(CF)CCOC(=O)O1)OCc1ccc(F)cc1F (stereo not shown) [18b, 2,4-Difluorobenzyl 2-(4-(fluoromethyl)-2-oxo-1,3-dioxan-4-yl)acetate]
half-life (Stability in PBS buffer): 22 h

COC(=O)CC(O)(CF)CCOC(C)=O (stereo not shown) [38b, Methyl 5-acetoxy-3-(fluoromethyl)-3-hydroxypentanoate]
MIC [3, 13]: > 1600 µM

O=C(CC1(C(F)(F)F)CCOC(=O)O1)OCc1ccc(F)cc1 (stereo not shown) [25a, 4-Fluorobenzyl 2-(2-oxo-4-(trifluoromethyl)-1,3-dioxan-4-yl)acetate]
antibacterial activity against S. pneumoniae (in words) ([3]; S. pneumoniae, THB medium): marginally active
MIC [3, 13]: 1600 µM (≈ 538 µg/mL)
general cytotoxicity (LDH release vs media alone) [5]: No evidence of general cytotoxicity
MIC ([6]; Staphylococcus aureus): > 1600 µM
MIC ([7]; Streptococcus agalactiae): > 1600 µM
MIC ([8]; Enterococcus, VRE): > 1600 µM
MIC (E. coli K12; Escherichia coli, K12): > 1600 µM
MIC ([9]; Streptococcus pyogenes): > 1600 µM
general cytotoxicity (LDH release vs media alone) (RAW murine macrophages): No evidence of general cytotoxicity
half-life (Stability in PBS buffer): 6 h

O=C(CC1(C(F)(F)F)CCOC(=O)O1)OCc1ccc(F)cc1F (stereo not shown) [25b, 2,4-Difluorobenzyl 2-(2-oxo-4-(trifluoromethyl)-1,3-dioxan-4-yl)acetate]
half-life (Stability in PBS buffer): 5 h

CN[C@H](CC(C)C)C(=O)N[C@H]1C(=O)N[C@@H](CC(N)=O)C(=O)N[C@H]2C(=O)N[C@H]3C(=O)N[C@H](C(=O)N[C@H](C(=O)O)c4cc(O)cc(O)c4-c4cc3ccc4O)[C@H](O)c3ccc(c(Cl)c3)Oc3cc2cc(c3O[C@@H]2O[C@H](CO)[C@@H](O)[C@H](O)[C@H]2O[C@H]2C[C@](C)(N)[C@H](O)[C@H](C)O2)Oc2ccc(cc2Cl)[C@H]1O [vancomycin, reference compound]
MIC ([6]; Staphylococcus aureus): < 12.5 µM
MIC ([7]; Streptococcus agalactiae): < 12.5 µM
MIC ([8]; Enterococcus, VRE): < 12.5 µM
MIC (E. coli K12; Escherichia coli, K12): < 12.5 µM
MIC ([9]; Streptococcus pyogenes): < 12.5 µM

CC1(C)S[C@@H]2[C@H](NC(=O)Cc3ccccc3)C(=O)N2[C@H]1C(=O)O [penicillin G, reference compound]
MIC ([6]; Staphylococcus aureus): < 12.5 µM
MIC ([7]; Streptococcus agalactiae): < 12.5 µM
MIC ([8]; Enterococcus, VRE): < 12.5 µM
MIC (E. coli K12; Escherichia coli, K12): < 12.5 µM
MIC ([9]; Streptococcus pyogenes): < 12.5 µM

CC1(CC(=O)Nc2ccccc2)CCOC(=O)O1 (stereo not shown) [10a, 2-(4-Methyl-2-oxo-1,3-dioxan-4-yl)-N-phenylacetamide]
half-life at 4 mM [1, 12]: < 0.05 h

CC1(CC(=O)Oc2ccc(F)cc2)CCOC(=O)O1 (stereo not shown) [9b, 4-Fluorophenyl 2-(4-methyl-2-oxo-1,3-dioxan-4-yl)acetate]
half-life at 4 mM [1, 12]: < 0.05 h

Reference: PMC4291291 (European journal of medicinal chemistry, 2014)
